ChEMBL document CHEMBL4229392, “An Efficient Buchwald-Hartwig/Reductive Cyclization for the Scaffold Diversification of Halogenated Phenazines: Potent Antibacterial Targeting, Biofilm Eradication, and Prodrug Exploration” (J Med Chem, 2018)
≈ marks a conversion by molar mass, not a printed value. Calls of active or inactive are those of the source. The rule behind the calls is not given here.

Tests used:
[1] = tested on: Enterococcus faecium; assay: Antibacterial activity against vancomycin-resistant Enterococcus faecium ATCC 700221 after 16 to 18 hrs by broth microdilution method; type: functional
Summary of the method: (§1)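 CLSI broth microdilution in Lysogeny Broth, eleven two-fold dilutions spanning 0.10–100 µM; ~10^5 cells per well from log-phase culture; DMSO vehicle (top 1% v/v). MIC = lowest concentration preventing growth after 16–18 h at 37 °C, supported by OD600; three independent experiments.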

[2] = tested on: Staphylococcus epidermidis; assay: Bactericidal activity against methicillin-resistant Staphylococcus epidermidis ATCC 35984 planktonic cells after 24 hrs by calgary biofilm device method; type: organism-based
Summary of the method: (§2)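 Biofilms grown 24 h at 37 °C on Calgary device pegs from mid-log culture diluted 1,000-fold in TSB + 0.5% glucose; washed pegs challenged 24 h at 37 °C with 2-fold serial dilutions. Challenge medium subcultured into fresh TSBG overnight; MBC = concentration without visible turbidity; at least three independent experiments.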

[3] = tested on: Enterococcus faecium; assay: Bactericidal activity against vancomycin-resistant Enterococcus faecium ATCC 700221 planktonic cells after 24 hrs by calgary biofilm device method; type: organism-based; summary of the method: as §2
[4] = tested on: Staphylococcus aureus; assay: Bactericidal activity against methicillin-resistant Staphylococcus aureus BAA-1707 planktonic cells after 24 hrs by calgary biofilm device method; type: organism-based; summary of the method: as §2
[5] = tested on: Enterococcus faecium; assay: Induction of biofilm eradication of vancomycin-resistant Enterococcus faecium ATCC 700221 after 24 hrs by calgary biofilm device method; type: functional
Summary of the method: (§3)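 Calgary device: biofilms established 24 h at 37 °C from mid-log culture diluted 1,000-fold in TSBG (0.5% glucose), washed, exposed 24 h to 2-fold serial dilutions, then peg lid moved to fresh TSBG for 24 h recovery. MBEC = lowest concentration giving no turbidity; at least three independent experiments.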

[6] = Hemolytic activity in human RBC at 200 uM after 1 hr relative to control; type: ADME, cell-based, Erythrocyte; details: red blood cells (erythrocytes), read-out: Activity
Summary of the method: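 Human RBCs drawn fresh into EDTA were washed three times in Tris-buffered saline (0.01 M Tris, 0.155 M NaCl, pH 7.2). 2% hRBC suspension was added to compound from DMSO stock, final 200 µM, for 1 h at 37 °C, then centrifuged and supernatant OD405 read. Scaled between DMSO (0%) and Triton X (100%). Three independent experiments.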

[7] = tested on: Staphylococcus aureus; assay: Bactericidal activity against methicillin-resistant Staphylococcus aureus 2 planktonic cells after 24 hrs by calgary biofilm device method; type: organism-based; summary of the method: as §2
[8] = tested on: Staphylococcus aureus; assay: Induction of biofilm eradication of methicillin-resistant Staphylococcus aureus 2 after 24 hrs by calgary biofilm device method; type: functional; summary of the method: as §3
[9] = tested on: Staphylococcus aureus; assay: Induction of biofilm eradication of methicillin-resistant Staphylococcus aureus BAA-44 after 24 hrs by calgary biofilm device method; type: functional; summary of the method: as §3
[10] = tested on: Staphylococcus aureus; assay: Induction of biofilm eradication of methicillin-resistant Staphylococcus aureus BAA-1707 after 24 hrs by calgary biofilm device method; type: functional; summary of the method: as §3
[11] = tested on: Staphylococcus epidermidis; assay: Induction of biofilm eradication of methicillin-resistant Staphylococcus epidermidis ATCC 35984 after 24 hrs by calgary biofilm device method; type: functional; summary of the method: as §3
[12] = tested on: HeLa; assay: Cytotoxicity against human HeLa cells after 24 hrs by LDH release assy; type: cell-based
Summary of the method: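 HeLa cells in DMEM with 10% FBS at 37 °C, 5% CO2, dosed at 70-80% confluence with compound diluted in medium at 25, 50 and 100 µM for 24 h. Supernatant mixed with LDH reaction mixture, 30 min at room temperature, stopped, A490 read. Triton X-100 (2% v/v) as maximal-release control, medium only as no-death control, DMSO as vehicle. Three independent experiments.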

[13] = tested on: Staphylococcus aureus; assay: Antibacterial activity against methicillin-resistant Staphylococcus aureus BAA-1707 after 16 to 18 hrs by broth microdilution method; type: functional; summary of the method: as §1
[14] = tested on: Staphylococcus aureus; assay: Antibacterial activity against methicillin-resistant Staphylococcus aureus BAA-1707 after 16 hrs by agar diffusion method; type: functional
[15] = Half life in human serum by LC-MS analysis; type: ADME, cell-free
Summary of the method: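 Human serum pre-warmed to 37 °C, spiked with prodrug from 10 mM DMSO stock plus internal standard, vortexed, then held 1 to 60 min. At each time point, acetonitrile with 0.5% formic acid was added to precipitate proteins. Released active HP was quantified as its ratio to internal standard against standard curves.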

[16] = tested on: Staphylococcus epidermidis; assay: Antibacterial activity against methicillin-resistant Staphylococcus epidermidis ATCC 35984 after 16 to 18 hrs by broth microdilution method; type: functional
[17] = Selectivity index, ratio of IC50 for human HeLa cells to MIC for methicillin-resistant Staphylococcus aureus BAA-1707; type: toxicity; details: read-out: Selectivity Index
Summary of the method: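 HeLa cells in DMEM + 10% FBS, 37 °C, 5% CO2, at 70–80% confluence exposed 24 h to 25, 50 and 100 µM; LDH release read at 490 nm (Triton X-100 2% maximum, medium-only minimum); three independent experiments. Index = HeLa IC50 divided by MRSA BAA-1707 MIC.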

[18] = tested on: Mycobacterium tuberculosis; assay: Antibacterial activity against Mycobacterium tuberculosis H37Ra ATCC 25177 after 7 days; type: functional; details: H37Ra ATCC 25177, 168 h
Summary of the method: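 M. tuberculosis H37Ra grown two weeks in Middlebrook 7H9, diluted to OD600 0.01; two-fold serial dilutions 0.024–50 µM (streptomycin positive control, 0.16–340 µM); final DMSO 0.5%. Incubated 7 days at 37 °C; MIC = lowest concentration with no growth, OD600 recorded; three independent experiments.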

[19] = Metal chelating activity assessed as compound-Fe2+ complex formation at 5 mM by UV-vis spectrometry
Summary of the method: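 HP solutions given ammonium iron(II) sulfate hexahydrate; UV-vis scans 300–700 nm in 2 nm steps, λmax 374 nm. Loss of absorbance at 374 nm taken as loss of free hydroxyphenazine and formation of phenazine–iron(II) complex.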

[20] = tested on: Staphylococcus aureus; assay: Antibacterial activity against methicillin-resistant Staphylococcus aureus 2 after 16 to 18 hrs by broth microdilution method; type: functional; summary of the method: as §1
[21] = tested on: Staphylococcus aureus; assay: Bactericidal activity against methicillin-resistant Staphylococcus aureus BAA-44 planktonic cells after 24 hrs by calgary biofilm device method; type: organism-based; summary of the method: as §2
[22] = tested on: Staphylococcus epidermidis; assay: Induction of biofilm eradication of methicillin-resistant Staphylococcus epidermidis ATCC 35984 at 1 to 10 uM after 24 hrs by live/dead staining-based fluorescence microscopic method; type: functional, organism-based
Summary of the method: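 MRSE 35984 mid-log culture diluted 1:1,000, biofilms grown 24 h at 37 °C in compartment dishes, saline-washed, then treated at 1, 5 and 10 µM in fresh medium for 24 h at 37 °C; DMSO negative control. After saline wash, live/dead stained biofilms imaged by fluorescence microscopy; three independent experiments.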

[23] = Metal chelating activity assessed as compound-copper complex formation by UV-vis spectrometry
[24] = Stability in lysogeny broth at 37 degC up to 16 hrs by UV-vis spectrophotometric method; type: physicochemical
Summary of the method: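 Compound from 10 mM DMSO stock was added to LB pre-warmed to 37 °C and incubated at 37 °C. At each time point it was extracted with an equal volume of ethyl acetate, and UV-vis spectra were scanned from 200 to 700 nm in 2 nm steps.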

Compound | MIC [1] [µM] | MBC [2] [µM] | MBC [3] [µM] | MBC [4] [µM] | MBEC [5] [µM] | hemolysis at 1 h, 200 µM [6] [%] | MBC [7] [µM] | MBEC [8] [µM] | MBEC [10] [µM] | MBEC [11] [µM] | IC50 [12] [µM] | MIC [13] [µM] | MIC [16] [µM] | MIC [18] [µM] | MIC [20] [µM] | MBC [21] [µM] | other results
CN[C@H](CC(C)C)C(=O)N[C@H]1C(=O)N[C@@H](CC(N)=O)C(=O)N[C@H]2C(=O)N[C@H]3C(=O)N[C@H](C(=O)N[C@H](C(=O)O)c4cc(O)cc(O)c4-c4cc3ccc4O)[C@H](O)c3ccc(c(Cl)c3)Oc3cc2cc(c3O[C@@H]2O[C@H](CO)[C@@H](O)[C@H](O)[C@H]2O[C@H]2C[C@](C)(N)[C@H](O)[C@H](C)O2)Oc2ccc(cc2Cl)[C@H]1O [VANCOMYCIN] | > 100 | 3 (≈ 4.35 µg/mL) | > 200 | 3.9 (≈ 5.65 µg/mL) | 150 | ≤ 1 | 3 (≈ 4.35 µg/mL) | >2000 | >2000 | >2000 |  |  |  |  |  |  | MBEC [9]: >2000 µM
CC1=C(C)C(=O)C(COC(=O)OCOc2c(Br)cc(Br)c3nc4cc(Cl)ccc4nc23)=C(C)C1=O | 1.56 (≈ 0.974 µg/mL) | 12.5 (≈ 7.81 µg/mL) | 3.13 (≈ 1.96 µg/mL) | 6.25 (≈ 3.9 µg/mL) | 3.13 | 2.7 |  |  | 12.5 | 25 | > 100 | 0.15 (≈ 0.0937 µg/mL) |  |  |  |  | inhibition zone (IZ) [14]: 2.86 cm2; half-life [15]: 11.4 min
Cc1ccc2nc3c(O)ccc(Br)c3nc2c1 | 25 (≈ 7.23 µg/mL) |  |  |  |  |  |  |  |  |  | > 100 | 12.5 (≈ 3.61 µg/mL) | 12.5 (≈ 3.61 µg/mL) | 25 (≈ 7.23 µg/mL) |  |  | selectivity ratio [17]: > 8
Cc1ccc2nc3c(Br)cc(Br)c(O)c3nc2c1C | > 100 |  |  |  |  |  |  |  |  |  |  | > 100 | > 100 |  |  |  | Activity [19]: inactive
Cc1cc(C)c2nc3c(Br)cc(Br)c(O)c3nc2c1 | 0.2 (≈ 0.0764 µg/mL) |  |  |  |  | 2.2 |  |  |  |  | > 100 | 0.075 to 0.08 (≈ 0.0287 to 0.0306 µg/mL) | 0.1 (≈ 0.0382 µg/mL) | 50 (≈ 19.1 µg/mL) | 0.3 (≈ 0.115 µg/mL) |  | 
Oc1c(Br)cc(Br)c2nc3cc(Oc4ccccc4)ccc3nc12 | 0.2 (≈ 0.0892 µg/mL) |  |  |  |  | ≤ 1 |  |  |  |  | > 100 | 0.075 (≈ 0.0335 µg/mL) | 0.1 (≈ 0.0446 µg/mL) | 6.25 (≈ 2.79 µg/mL) | 0.39 (≈ 0.174 µg/mL) | 25 (≈ 11.2 µg/mL) | 
Oc1c(Br)cc(Br)c2nc3cc(Cl)ccc3nc12 |  | 6.25 (≈ 2.43 µg/mL) |  |  |  | ≤ 1 | 6.25 (≈ 2.43 µg/mL) | 25 | 4.69 | 37.5 | > 100 | 0.038 (≈ 0.0148 µg/mL) | 0.1 (≈ 0.0388 µg/mL) | 3.13 (≈ 1.22 µg/mL) | 0.1 (≈ 0.0388 µg/mL) | 6.25 (≈ 2.43 µg/mL) | Activity [19]: Active; inhibition zone (IZ) [14]: 4.25 cm2; Activity [22]: Active; Activity [23]: Active
Oc1c(Br)cc(Br)c2nc3ccccc3nc12 | 6.25 (≈ 2.21 µg/mL) | 50 (≈ 17.7 µg/mL) | 23.5 (≈ 8.32 µg/mL) | 18.8 to 37.5 (≈ 6.66 to 13.3 µg/mL) | 9.38 | ≤ 1 | 50 (≈ 17.7 µg/mL) | 100 | 150 | 100 | > 100 |  |  | 25 (≈ 8.85 µg/mL) |  | 37.5 (≈ 13.3 µg/mL) | MBEC [9]: 150 µM
CCc1ccc2nc3c(O)c(Br)cc(Br)c3nc2c1 | 2.35 (≈ 0.898 µg/mL) | 50 (≈ 19.1 µg/mL) | 50 (≈ 19.1 µg/mL) | 75 (≈ 28.7 µg/mL) |  | 3 | 75 (≈ 28.7 µg/mL) | 150 | 150 | 75 | > 50 | 0.1 (≈ 0.0382 µg/mL) | 0.1 (≈ 0.0382 µg/mL) | 6.25 (≈ 2.39 µg/mL) | 0.59 (≈ 0.225 µg/mL) | 75 (≈ 28.7 µg/mL) | MBEC [9]: 75 µM
CC1=C(C)C(=O)C(COC(=O)OCOc2c(Br)cc(Br)c3nc4ccccc4nc23)=C(C)C1=O | 9.38 (≈ 5.54 µg/mL) | 37.5 (≈ 22.1 µg/mL) | 12.5 (≈ 7.38 µg/mL) | 25 (≈ 14.8 µg/mL) | 9.38 | ≤ 1 |  |  | 75 | 150 |  | 2.35 (≈ 1.39 µg/mL) | 2.35 (≈ 1.39 µg/mL) |  |  |  | Stability [24]: Stable; half-life [15]: 6.3 min
CCc1cccc2nc3c(Br)cc(Br)c(O)c3nc12 | > 100 |  |  |  |  |  |  |  |  |  |  | > 100 | > 100 |  |  |  | Activity [19]: inactive; Activity [23]: inactive
CC(C)(C)c1ccc2nc3c(O)c(Br)cc(Br)c3nc2c1 | 0.1 (≈ 0.041 µg/mL) | 6.25 (≈ 2.56 µg/mL) | 1.56 (≈ 0.64 µg/mL) |  |  | ≤ 1 | 3.13 (≈ 1.28 µg/mL) | 3.13 |  | 3.13 | > 100 | 0.1 (≈ 0.041 µg/mL) | 0.1 (≈ 0.041 µg/mL) |  | 0.1 (≈ 0.041 µg/mL) |  | 
